What is called logP is a log measure of how a compound divides between an organic and an aqueous phase. Lower therefore signals lower lipophilicity.

logP and Activity data for 29 compounds are collected here from ChEMBL document CHEMBL1759908, “Design, synthesis and potential 6 Hz psychomotor seizure test activity of some novel 2-(substituted)-3-{[substituted]amino}quinazolin-4(3H)-one” (Eur J Med Chem, 2011).

Active and inactive are the calls of the source.

Data set [1] is described as follows: Lipophilicity, log P of the compound in octanol-phosphate buffer. The class given is physicochemical. Put shortly:
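Experimental log P was measured by octanol-phosphate buffer partition. The mixture stood 24 h at room temperature and was then equilibrated 6 h in a separating funnel. Phases were separated and membrane-filtered, and drug in the aqueous phase was quantified by UV spectroscopy.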

The test system of data set [2] is Mus musculus. In words: Neurotoxicity in CF1 mouse assessed as minimal motor impairment at 100 mg/kg, ip after 1 min by rotarod test. The class given is toxicity, organism-based. Also on record: dose 100 mg/kg, route intraperitoneal. Conditions: in vivo. Put shortly: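 Neurotoxicity was scored as minimal motor impairment on the rotarod. Male CF-1 mice (18-25 g) received 100 mg/kg i.p. as a 0.5% methylcellulose suspension. Results are given as number toxic over number tested.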
Background: In the rotarod test animals must keep their balance on a rotating rod.

The test system of data set [3] is Mus musculus. The data set can be described thus: Anticonvulsant activity in CF1 mouse assessed as protection against 32 mA-current- for 3 secs induced seizure at 100 mg/kg, ip after 0.25 hr by 6Hz psychomotor seizure test. The data set is classed as functional. Put shortly:
(§1)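 Male CF-1 mice (18-25 g) received 100 mg/kg i.p. as a suspension in 0.5% methylcellulose. At 0.25, 0.5, 1.0, 2.0 and 4.0 h, four mice per time point were stimulated through corneal electrodes (32 mA, 3 s, 6 Hz). Mice without psychomotor seizure behaviour were counted as protected. Results are reported as number protected over number tested.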

The test system of data set [4] is Mus musculus. The data set can be described thus: Anticonvulsant activity in CF1 mouse assessed as protection against 32 mA-current- for 3 secs induced seizure at 100 mg/kg, ip after 1 hr by 6Hz psychomotor seizure test. The data set is classed as functional. Put shortly:
as §1

For data set [5], the system named is Mus musculus. The data set can be described thus: Anticonvulsant activity in CF1 mouse assessed as protection against 32 mA-current- for 3 secs induced seizure at 100 mg/kg, ip after 2 hrs by 6Hz psychomotor seizure test. The data set is classed as functional. Put shortly:
as §1

In data set [6] the test system is Mus musculus. The data set can be described thus: Anticonvulsant activity in CF1 mouse assessed as protection against 32 mA-current- for 3 secs induced seizure at 100 mg/kg, ip after 4 hrs by 6Hz psychomotor seizure test. Also on record: dose 100 mg/kg. The data set is classed as functional, organism-based. An outline of the steps:
as §1

Data set [7] deals with Mus musculus. In words: Anticonvulsant activity in CF1 mouse assessed as protection against 32 mA-current- for 3 secs induced seizure at 100 mg/kg, ip after 0.5 hr by 6Hz psychomotor seizure test. The data set is classed as functional. Put shortly: as §1
Data set [8] has as its system Mus musculus. The data set can be described thus: Anticonvulsant activity in CF1 mouse at 30 to 300 mg/kg, ip by maximal electroshock test. The class given is functional, organism-based. An outline of the steps: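 Male CF-1 mice (18-25 g) were dosed i.p. at 30, 100 and 300 mg/kg (0.5% methylcellulose suspension). Maximal electroshock protection and neurotoxicity were assessed 30 min and 4 h after administration.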
In general terms: Protection in the maximal electroshock model is a classic sign of anticonvulsant action.

Data set [9] concerns Mus musculus. In words: Anticonvulsant activity in CF1 mouse at 30 to 300 mg/kg, sc after 30 mins by subcutaneous metrazole seizure threshold test. The class given is functional, organism-based.

Compound `Cc1nc2ccccc2c(=O)n1/N=C1/C(=O)Nc2ccccc21` returned a logP in data set [1] of 2.23. The Activity entry in the data set on Mus musculus [2] is “Non-toxic”. Further, the outcome with Mus musculus [3], in the data set on Mus musculus [4], in the data set on Mus musculus [5] and with Mus musculus [6] was inactive.

In data set [1], `CCCc1nc2ccccc2c(=O)n1/N=C1/C(=O)Nc2ccccc21` showed a log partition coefficient (logP) of 3.23. Also, the Activity entry in the data set with Mus musculus [2] is on record as “Non-toxic”; with Mus musculus [3] (route intraperitoneal) it was 75%; with Mus musculus [4] (route intraperitoneal), 50%; in the data set on Mus musculus [5] (route intraperitoneal), 25%; with Mus musculus [7] (route intraperitoneal), 50%. In addition, in the data set with Mus musculus [6], the result was inactive.

Take `O=c1c2ccccc2nc(-c2ccccc2)n1/N=C/c1ccc(Oc2ccc([N+](=O)[O-])cc2)cc1`: the lipophilicity (logP) in data set [1] was determined as 6.12. The outcome in the data set on Mus musculus [8] and in the data set with Mus musculus [9] was inactive.

In data set [1], `Cc1nc2ccccc2c(=O)n1/N=C/c1ccc(Oc2ccc3ccccc3c2)cc1` returned a logP of 5.22. Also, the Activity result in the data set on Mus musculus [2] is recorded as “Non-toxic”; in the data set on Mus musculus [7] (route intraperitoneal), 50%. For the same compound, the outcome in the data set with Mus musculus [3], in the data set on Mus musculus [4], in the data set with Mus musculus [5] and in the data set on Mus musculus [6] was inactive.

The compound `Cc1nc2ccccc2c(=O)n1/N=C/c1ccc(Oc2ccccc2)cc1` registered a logP in [1] of 4.01. The Activity result in the data set with Mus musculus [2] is reported as “Non-toxic”. Moreover, the result with Mus musculus [3], in the data set on Mus musculus [4], in the data set on Mus musculus [5] and in the data set on Mus musculus [6] was inactive.

Consider `CCCc1nc2ccccc2c(=O)n1/N=C/c1ccc(Oc2ccc3c(c2)OCO3)cc1`, for which the logP in [1] is 4.82.

`CCCc1nc2ccccc2c(=O)n1/N=C/c1ccc(Oc2ccccc2)cc1` showed a logP in data set [1] of 5.2. In the data set with Mus musculus [2], the Activity entry is “Non-toxic”. Besides, the result in the data set with Mus musculus [3], in the data set with Mus musculus [5] and in the data set on Mus musculus [6] was inactive.

For the compound `Cc1cc(Oc2ccc(/C=N/n3c(C)nc4ccccc4c3=O)cc2)ccc1Cl`, the logP in data set [1] was found to be 4.41. In addition, the Activity entry in the data set with Mus musculus [2] is on record as “Non-toxic”; in the data set with Mus musculus [3] (route intraperitoneal) it was 50%; in the data set on Mus musculus [4] (route intraperitoneal) it was 25%; with Mus musculus [7] (route intraperitoneal), 50%. In addition, the result in the data set on Mus musculus [5] and in the data set on Mus musculus [6] was inactive.

In data set [1], `O=c1c2ccccc2nc(-c2ccccc2)n1/N=C/c1ccc(Oc2ccccc2)cc1` yielded a logP of 6.13. Moreover, the result in the data set with Mus musculus [8] and in the data set on Mus musculus [9] was inactive.

In data set [1], `Cc1ccc(Oc2ccc(/C=N/n3c(C)nc4ccccc4c3=O)cc2)cc1` registered a logP of 4.32. In addition, the Activity result in the data set on Mus musculus [2] is on record as “Non-toxic”; in the data set on Mus musculus [3] (route intraperitoneal), 50%; with Mus musculus [5] (route intraperitoneal), 25%; in the data set on Mus musculus [7] (route intraperitoneal) it was 75%. Besides, in the data set on Mus musculus [6], the outcome was inactive.

Turning to `O=c1c2ccccc2nc(-c2ccccc2)n1/N=C/c1ccc(Oc2ccc(F)cc2)cc1`, the logP in [1] worked out at 6.21. The Activity result is given as “Non-toxic” in the data set on Mus musculus [2] and 25% with Mus musculus [4] (route intraperitoneal). The outcome in the data set with Mus musculus [5] and in the data set on Mus musculus [6] was inactive.

In data set [1], `CCCc1nc2ccccc2c(=O)n1/N=C/c1ccc(Oc2ccc(C)cc2)cc1` yielded a lipophilicity (logP) of 5.45. Besides, the Activity entry is recorded as “Non-toxic” in the data set with Mus musculus [2] and 50% in the data set with Mus musculus [7] (route intraperitoneal). In addition, the result in the data set with Mus musculus [3], in the data set on Mus musculus [4], in the data set with Mus musculus [5] and in the data set with Mus musculus [6] was inactive.

Regarding `O=c1c2ccccc2nc(-c2ccccc2)n1/N=C/c1ccc(Oc2ccc3c(c2)OCO3)cc1`, the logP in [1] was 6.01. Further, the Activity entry in the data set on Mus musculus [2] was “Non-toxic”. The outcome in the data set with Mus musculus [4], in the data set on Mus musculus [5], in the data set with Mus musculus [6] and in the data set with Mus musculus [7] was inactive.

In turn, `O=C1Nc2ccccc2/C1=N\n1c(-c2ccccc2)nc2ccccc2c1=O` had a logP in data set [1] of 4.03. Besides, the outcome in the data set with Mus musculus [8] and in the data set on Mus musculus [9] was inactive.

Regarding `CCCc1nc2ccccc2c(=O)n1/N=C/c1ccc(Oc2ccc(F)cc2)cc1`, the logP in data set [1] amounted to 5.22. For the same compound, the Activity result with Mus musculus [2] is “Non-toxic”. The result with Mus musculus [4], in the data set with Mus musculus [5], in the data set with Mus musculus [6] and with Mus musculus [7] was inactive.

In data set [1], `CCCc1nc2ccccc2c(=O)n1/N=C/c1ccc(Oc2ccc(Cl)c(C)c2)cc1` returned a logP of 6.02. In addition, the Activity result in the data set on Mus musculus [2] is recorded as “Non-toxic”; with Mus musculus [3] (route intraperitoneal) it was 50%. Besides, the outcome with Mus musculus [6] was inactive.

For the compound `O=c1c2ccccc2nc(-c2ccccc2)n1/N=C/c1ccc(Oc2ccc3ccccc3c2)cc1`, the logP in data set [1] was 6.53. The outcome in the data set with Mus musculus [8] and in the data set on Mus musculus [9] was inactive.

`Cc1nc2ccccc2c(=O)n1/N=C/c1ccc(Oc2ccc3c(c2)OCO3)cc1` showed a lipophilicity (logP) in data set [1] of 4.01. Besides, the Activity entry with Mus musculus [2] was “Non-toxic”. Moreover, the outcome in the data set on Mus musculus [3], with Mus musculus [4], with Mus musculus [5] and in the data set on Mus musculus [6] was inactive.

In [1], `Cc1nc2ccccc2c(=O)n1/N=C/c1ccc(Oc2ccc([N+](=O)[O-])cc2)cc1` displayed a logP of 4.01. The Activity result with Mus musculus [2] is reported as “Non-toxic”. The outcome with Mus musculus [6] was inactive.

In turn, `Cc1nc2ccccc2c(=O)n1/N=C/c1ccc(Oc2ccc(F)cc2)cc1` came in with a logP in data set [1] of 4.21. The values for the Activity result in the data set on Mus musculus [2] and in the data set with Mus musculus [4] (route intraperitoneal) were “Non-toxic” and 50%, respectively. Further, the result in the data set with Mus musculus [3] and in the data set on Mus musculus [6] was inactive.

Take `Cc1ccc(Oc2ccc(/C=N/n3c(-c4ccccc4)nc4ccccc4c3=O)cc2)cc1`: the lipophilicity (logP) in data set [1] was found to be 6.29. Besides, the result with Mus musculus [8] and with Mus musculus [9] was inactive.

In turn, `CCCc1nc2ccccc2c(=O)n1/N=C/c1ccc(Oc2ccc([N+](=O)[O-])cc2)cc1` registered a logP in data set [1] of 5.18. Besides, the Activity entry in the data set on Mus musculus [2] is “Non-toxic”. The result with Mus musculus [5], in the data set with Mus musculus [6] and in the data set with Mus musculus [7] was inactive.

`CCCc1nc2ccccc2c(=O)n1/N=C/c1ccc(Oc2ccc3ccccc3c2)cc1`: the logP in data set [1] turned out to be 6.12. Further, the Activity entry was “Non-toxic” in the data set on Mus musculus [2], 50% in the data set with Mus musculus [3] (route intraperitoneal), 25% with Mus musculus [4] (route intraperitoneal) and 50% in the data set with Mus musculus [7] (route intraperitoneal). For the same compound, the result in the data set on Mus musculus [5] and in the data set on Mus musculus [6] was inactive.

`Cc1nc2ccccc2c(=O)n1/N=C/c1ccc(Oc2ccc(Br)cc2)cc1` gave a lipophilicity (logP) in [1] of 4.64. The Activity result was “Non-toxic” in the data set with Mus musculus [2] and 50% in the data set on Mus musculus [7] (route intraperitoneal). Also, the result in the data set with Mus musculus [3] and in the data set on Mus musculus [6] was inactive.

Consider `O=c1c2ccccc2nc(-c2ccccc2)n1/N=C/c1ccc(Oc2ccc(Cl)cc2)cc1`, for which the log partition coefficient (logP) in data set [1] turned out to be 6.38. The result in the data set on Mus musculus [8] and in the data set on Mus musculus [9] was inactive.

The compound `Cc1nc2ccccc2c(=O)n1/N=C/c1ccc(Oc2ccc(Cl)cc2)cc1` yielded a log partition coefficient (logP) in data set [1] of 4.6.

On to `O=c1c2ccccc2nc(-c2ccccc2)n1/N=C/c1ccc(Oc2ccc(Br)cc2)cc1`, for which, in [1], the logP was found to be 6.39.

In data set [1], `CCCc1nc2ccccc2c(=O)n1/N=C/c1ccc(Oc2ccc(Cl)cc2)cc1` registered a logP of 5.78. Besides, the Activity result is reported as “Non-toxic” in the data set on Mus musculus [2] and 50% in the data set with Mus musculus [3] (route intraperitoneal). Further, the outcome with Mus musculus [4], with Mus musculus [5], in the data set on Mus musculus [6] and in the data set with Mus musculus [7] was inactive.

In [1], `CCCc1nc2ccccc2c(=O)n1/N=C/c1ccc(Oc2ccc(Br)cc2)cc1` registered a logP of 5.88. In addition, the Activity entry in the data set on Mus musculus [2] is reported as “Non-toxic”; in the data set on Mus musculus [3] (route intraperitoneal), 50%; in the data set on Mus musculus [4] (route intraperitoneal), 50%; in the data set on Mus musculus [7] (route intraperitoneal) it was 25%. For the same compound, the outcome in the data set on Mus musculus [5] and in the data set on Mus musculus [6] was inactive.
